The target in assay [1] is T1, Transient receptor potential cation channel subfamily V member 1 (Homo sapiens, UniProt Q8NER1). Nature of the assay: Antagonist activity at low pH-induced human recombinant TRPV1 expressed in CHO-K1 cells co-expressing aequorin at 50 uM incubated for 2.5 mins in presence of ATP followed by hydrochloride addition at pH 5 by luminescence assay relative to control. Type of assay: cell-based. The procedure, abridged: (§1)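 Aequorin cells expressing recombinant human TRPV1 were loaded with coelenterazine for 4 h in the dark. Assay buffer was DMEM-F12 with 15 mM HEPES (pH 7.0) and 0.1% BSA. Cells were added to compound and incubated 2.5 min, then challenged with capsaicin or with HCl at pH 5.0, and luminescence was read at once. Digitonin (100 µM) and ATP (50 µM) served as reference blanks. Mean ± SEM of at least three experiments.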
T1 sequence (Q8NER1 whole entry): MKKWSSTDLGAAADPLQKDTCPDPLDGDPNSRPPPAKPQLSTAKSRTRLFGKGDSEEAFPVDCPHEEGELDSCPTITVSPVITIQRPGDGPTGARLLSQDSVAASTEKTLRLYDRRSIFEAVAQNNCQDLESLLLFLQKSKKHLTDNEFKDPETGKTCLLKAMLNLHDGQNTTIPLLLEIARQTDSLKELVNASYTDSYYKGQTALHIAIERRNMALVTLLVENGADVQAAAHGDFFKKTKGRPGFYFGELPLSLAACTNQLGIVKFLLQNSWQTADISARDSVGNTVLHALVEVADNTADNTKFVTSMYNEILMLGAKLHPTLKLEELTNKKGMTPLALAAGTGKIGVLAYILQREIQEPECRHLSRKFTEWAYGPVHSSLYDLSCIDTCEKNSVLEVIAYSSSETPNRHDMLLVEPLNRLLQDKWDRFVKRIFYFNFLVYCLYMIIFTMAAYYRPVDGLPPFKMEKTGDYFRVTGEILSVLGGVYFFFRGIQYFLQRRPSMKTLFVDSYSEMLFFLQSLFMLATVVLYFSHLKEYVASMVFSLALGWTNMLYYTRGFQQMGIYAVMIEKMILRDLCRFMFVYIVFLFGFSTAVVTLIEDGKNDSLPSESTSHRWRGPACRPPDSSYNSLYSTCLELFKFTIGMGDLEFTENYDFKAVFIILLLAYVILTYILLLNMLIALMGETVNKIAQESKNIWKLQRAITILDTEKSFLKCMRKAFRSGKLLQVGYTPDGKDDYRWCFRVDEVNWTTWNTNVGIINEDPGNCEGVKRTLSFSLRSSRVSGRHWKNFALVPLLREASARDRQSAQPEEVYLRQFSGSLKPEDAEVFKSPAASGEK

Assay [2] has as its target T1, Transient receptor potential cation channel subfamily V member 1. The assay can be described thus: Antagonist activity at capsaicin-induced human recombinant TRPV1 expressed in CHO-K1 cells co-expressing aequorin incubated for 2.5 mins in presence of ATP followed by capsaicin addition by luminescence assay. Format: cell-based. Summed up:
as §1

The values that follow come from ChEMBL document CHEMBL4364266, “Design, synthesis and biological evaluation of novel 2,3,4,9-tetrahydro-1H-pyrido[3,4-b]indole triazole derivatives as potent TRPV1 antagonists” (Eur J Med Chem, 2019).

On to `CC(C)c1ccccc1-n1cc(CN2CCc3ccccc32)nn1`, for which the inhibition in assay [1] was determined as 39%. For `FC(F)(F)c1ccccc1-n1cc(CN2CCc3ccccc32)nn1`, in assay [2], the concentration for half-maximal inhibition (IC50) came to 4.94 µM. For the same compound, the inhibition in assay [1] amounted to 55%. With `Cc1cc(C)nc(-n2cc(CN3CCc4c([nH]c5ccccc45)C3)nn2)c1`, the inhibition in assay [1] was found to be 13%.

As for `CC(C)c1cccc(-n2cc(CN3CCc4c([nH]c5ccccc45)C3)nn2)c1`, the IC50 in assay [2] worked out at 1.67 µM. Besides, the inhibition in assay [1] is 40%. The like results for `COc1ccc(-n2cc(CN3CCc4c([nH]c5ccccc45)C3)nn2)cc1` were, in that order, 1.2 µM and 55%. For `Cc1ccc(-n2cc(CN3CCc4c([nH]c5ccccc45)C3)nn2)c([N+](=O)[O-])c1`, in assay [1], the inhibition came out at 71%. As to `Clc1ccc(-n2cc(CN3CCc4c([nH]c5ccccc45)C3)nn2)cc1`, the IC50 in assay [2] is 0.495 µM. Also, the inhibition in assay [1] stood at 73%.

`Cc1ccc(C)c(-n2cc(CN3CCc4c([nH]c5ccccc45)C3)nn2)c1`: the IC50 in assay [2] came to 1.54 µM. Moreover, the inhibition in assay [1] is 67%. For `Cc1cc(C)c(-n2cc(CN3CCc4c([nH]c5ccccc45)C3)nn2)c(C)c1`, the inhibition in assay [1] amounted to 13%. Turning to `O=[N+]([O-])c1cc(Cl)ccc1-n1cc(CN2CCc3c([nH]c4ccccc34)C2)nn1`, in assay [2], the IC50 was 0.394 µM. The inhibition in assay [1] was 67%. The corresponding values for `COc1ccc(-n2cc(CN3CCc4c([nH]c5ccccc45)C3)nn2)cc1OC` are 1.12 µM and 74%.

Take `Fc1ccc(-n2cc(CN3CCc4c([nH]c5ccccc45)C3)nn2)cc1`: the IC50 in assay [2] is 0.494 µM. Besides, in assay [1], the inhibition was determined as 74%. The corresponding values for `c1cc(-n2cc(CN3CCc4c([nH]c5ccccc45)C3)nn2)c2ccncc2c1` are 2.16 µM and 59%. The like results for `Clc1cccc(-n2cc(CN3CCc4c([nH]c5ccccc45)C3)nn2)c1` were, in that order, 0.416 µM and 71%. The corresponding values for `COc1ccccc1-n1cc(CN2CCc3c([nH]c4ccccc34)C2)nn1` are 1.88 µM and 64%. In the case of `c1ccc(-n2cc(CN3CCc4c([nH]c5ccccc45)C3)nn2)cc1`, the IC50 in assay [2] was found to be 0.314 µM. In assay [1], the inhibition turned out to be 68%. Turning to `Brc1ccc(-n2cc(CN3CCc4c([nH]c5ccccc45)C3)nn2)cc1`, in assay [2], the IC50 turned out to be 0.788 µM. The inhibition in assay [1] worked out at 78%. The corresponding values for `Clc1ccc(-n2cc(CN3CCc4ccccc43)nn2)cc1` are 12.6 µM and 42%.

As to `Cc1ccc(-n2cc(CN3CCc4c([nH]c5ccccc45)C3)nn2)cc1Cl`, in assay [1], the inhibition is 48%. The same measure, in the same setting: in the case of `Fc1ccc2c(c1)CCN2Cc1cn(-c2ccc(Cl)cc2)nn1` it was 12%.

As to `CC(C)c1ccccc1-n1cc(CN2CCc3c([nH]c4ccccc34)C2)nn1`, the IC50 in assay [2] came to 2.53 µM. In addition, the inhibition in assay [1] was 67%. The corresponding values for `CC(C)(C)c1ccc(-n2cc(CN3CCc4cc(Cl)ccc43)nn2)cc1` are 27.1 µM and 24%.

Consider `CC(C)(C)c1ccc(-n2cc(CN3CCc4c([nH]c5ccccc45)C3)nn2)cc1`, for which the IC50 in assay [2] was 1.22 µM. In addition, the inhibition in assay [1] is 61%. Consider `Clc1ccc(-n2cc(CN3CCc4cc(Cl)ccc43)nn2)cc1`, for which the inhibition in assay [1] stood at 34%. As to `Clc1ccccc1-n1cc(CN2CCc3c([nH]c4ccccc34)C2)nn1`, the IC50 in assay [2] was 0.243 µM. Moreover, in assay [1], the inhibition was found to be 64%.

Regarding `FC(F)(F)c1ccc(-n2cc(CN3CCc4c([nH]c5ccccc45)C3)nn2)cc1`, the IC50 in assay [2] was 0.204 µM. In assay [1], the inhibition was 79%. The like results for `CC(C)(C)c1ccc(-n2cc(CN3CCc4ccccc43)nn2)cc1` were, in that order, 22.6 µM and 32%. In the case of `Clc1ncccc1-n1cc(CN2CCc3c([nH]c4ccccc34)C2)nn1`, the IC50 in assay [2] turned out to be 3.49 µM. Further, the inhibition in assay [1] was determined as 72%. `CC(C)c1cccc(-n2cc(CN3CCc4ccccc43)nn2)c1`: in assay [1], the inhibition stood at 17%.
